Our source for the Potency ratio and Ki values is ChEMBL document CHEMBL1124805 (J Med Chem, 1990).

Some results are limits rather than exact numbers.

The target in experiment [1] is Dopamine receptors; D1 & D2 (Rattus norvegicus) (UniProt P18901+P61169). The experiment in a line: Ratio of binding affinity of D2 to binding affinity of D1. The format is protein assay.
In the next experiment the target is Dopamine receptor (Bos taurus, UniProt Q95136+P20288). The experiment in a line: Agonistic activity against calf striatal Dopamine receptor using [3H]- ADTN radioligand. The format is functional. In outline:
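Calf striatal membranes incubated with the dopamine agonist radioligand (±)-[3H]ADTN at 0.5 nM for 60 min at 25 °C.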

For a further experiment, the target named is D(2) dopamine receptor (Rattus norvegicus, UniProt P61169). The experiment in a line: Binding affinity at rat striatal Dopamine receptor D2 using [3H]- piperone radioligand.
Sequence of D(2) dopamine receptor (P61169 whole entry): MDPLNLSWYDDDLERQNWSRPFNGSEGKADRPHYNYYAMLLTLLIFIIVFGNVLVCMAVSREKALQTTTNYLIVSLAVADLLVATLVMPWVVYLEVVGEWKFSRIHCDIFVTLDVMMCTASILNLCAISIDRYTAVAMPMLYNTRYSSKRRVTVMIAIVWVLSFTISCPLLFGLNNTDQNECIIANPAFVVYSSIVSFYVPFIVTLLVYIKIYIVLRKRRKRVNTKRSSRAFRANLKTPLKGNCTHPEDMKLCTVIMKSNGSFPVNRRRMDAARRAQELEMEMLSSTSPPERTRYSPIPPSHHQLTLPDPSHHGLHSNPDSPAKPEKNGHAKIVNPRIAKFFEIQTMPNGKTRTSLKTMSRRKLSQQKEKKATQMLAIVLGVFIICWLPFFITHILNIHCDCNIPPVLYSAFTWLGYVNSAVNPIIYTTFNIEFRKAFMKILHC
In another experiment the target is D(1A) dopamine receptor (Rattus norvegicus, UniProt P18901). Nature of the experiment: Binding affinity at rat striatal Dopamine receptor D1 using [3H]- SCH-23390 radioligand.
Sequence of D(1A) dopamine receptor (P18901 whole entry): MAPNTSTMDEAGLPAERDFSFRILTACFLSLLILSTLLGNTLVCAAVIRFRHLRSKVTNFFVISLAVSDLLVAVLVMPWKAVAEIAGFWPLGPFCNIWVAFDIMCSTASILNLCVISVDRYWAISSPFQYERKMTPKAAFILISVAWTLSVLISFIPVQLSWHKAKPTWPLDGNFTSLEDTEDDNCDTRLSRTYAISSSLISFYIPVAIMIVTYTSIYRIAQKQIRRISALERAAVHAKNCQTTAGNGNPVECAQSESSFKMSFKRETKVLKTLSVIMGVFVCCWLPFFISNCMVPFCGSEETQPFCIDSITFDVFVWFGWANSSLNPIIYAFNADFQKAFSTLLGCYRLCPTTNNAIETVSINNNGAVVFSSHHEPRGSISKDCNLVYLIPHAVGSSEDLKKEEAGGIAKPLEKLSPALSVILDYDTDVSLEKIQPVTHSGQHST

Consider `CCCN1CCc2cc(OC)cc3c2[C@H]1Cc1ccc(O)c(O)c1-3`, for which the Potency ratio in experiment [1] is 10500. For the same compound, the Ki (in general, the dissociation constant of the complex between target and ligand, obtained from inhibition or displacement) at Dopamine receptor was 3.84 nM; at D(2) dopamine receptor, 0.17 nM; on D(1A) dopamine receptor, 1780 nM.

Turning to `CN1CCc2cc(Cl)cc3c2[C@H]1Cc1ccc(O)c(O)c1-3`, the Potency ratio in experiment [1] came out at 3.3. Also, the Ki at D(2) dopamine receptor came out at 22.3 nM; on D(1A) dopamine receptor it was 74.5 nM.

For `COc1cc2c3c(c1)-c1c(ccc(O)c1O)C[C@@H]3N(C)CC2`, the Potency ratio in experiment [1] was above 300. Also, the results for the Ki at Dopamine receptor, on D(2) dopamine receptor and at D(1A) dopamine receptor were 162 nM, 34.7 nM and below 10000 nM, respectively.

With `CN1CCc2cc(Br)cc3c2[C@H]1Cc1ccc(O)c(O)c1-3`, the Potency ratio in experiment [1] turned out to be 6. For the same compound, the figures for the Ki on D(2) dopamine receptor and on D(1A) dopamine receptor were 17.7 nM and 106 nM, respectively.

With `COc1cc2c3c(c1)-c1c(ccc(O)c1O)C[C@H]3N(C)CC2`, in experiment [1], the Potency ratio is above 9000. For the same compound, the Ki at Dopamine receptor was 16.4 nM; on D(2) dopamine receptor, 1.12 nM; on D(1A) dopamine receptor it was below 10000 nM.

`CCCN1CCc2cc(O)cc3c2[C@H]1Cc1ccc(O)c(O)c1-3`: the Potency ratio in experiment [1] amounted to 17300. For the same compound, the results for the Ki at Dopamine receptor, on D(2) dopamine receptor and on D(1A) dopamine receptor were 1.15 nM, 0.053 nM and 915 nM, respectively.
